Numbering of substitutions follows the chain as printed. In brackets after ≈: the same amount, converted by molar mass. Activity calls are given as the source filed them. The calls are words filed in the database; no cut-off is given here.
What was measured:
[1] = target: T1, Cell division protein FtsZ (Staphylococcus aureus) (UniProt P0A031); assay: Stimulation of Staphylococcus aureus FtsZ assembly and bundling at 20 ug/mL by transmission electron microscopy
T1 sequence (whole entry): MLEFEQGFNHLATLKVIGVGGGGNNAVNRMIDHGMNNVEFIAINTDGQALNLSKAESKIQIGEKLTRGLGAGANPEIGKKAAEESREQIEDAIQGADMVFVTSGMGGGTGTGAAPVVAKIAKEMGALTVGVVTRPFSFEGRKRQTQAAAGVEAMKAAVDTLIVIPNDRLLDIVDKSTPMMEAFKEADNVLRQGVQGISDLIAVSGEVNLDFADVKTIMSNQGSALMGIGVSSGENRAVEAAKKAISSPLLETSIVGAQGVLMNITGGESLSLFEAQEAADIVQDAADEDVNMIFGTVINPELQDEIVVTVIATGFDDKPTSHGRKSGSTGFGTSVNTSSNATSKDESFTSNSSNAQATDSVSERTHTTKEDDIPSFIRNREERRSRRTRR
Summary of the method: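 SaFtsZ polymerized with 20 μg/mL compound under light-scattering assay conditions (10 μM protein, 1 mM GTP, 1 mM CaCl2, pH 7.4). Reaction diluted 1:10 in polymerization buffer, applied to glow-discharged Formvar/carbon grids, negatively stained with 1% phosphotungstic acid for 1 min, and imaged by TEM at 80 kV.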

[2] = Binding affinity to Enterococcus faecalis FtsZ at 25 degC by fluorescence anisotropy assay; details: read-out: Kd
[3] = system: T2, Cell division protein FtsZ (Staphylococcus aureus), P0A031 [G196A]; assay: Binding affinity to Staphylococcus aureus FtsZ G196A mutant self-polymerization at 10 ug/mL by microtiter plate-based light scattering assay
T2 sequence (whole entry): T1 sequence (whole entry) with G196A

[4] = target: Tubulin beta chain (Sus scrofa) (UniProt P02554); assay: Effect on MAP-rich pig beta-tubulin polymerization at 40 ug/mL by microtiter plate-based light scattering assay
Summary of the method: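 MAP-rich porcine tubulin (70% β-tubulin, 30% MAPs) at 2 mg/mL with 1 mM GTP. Buffer was 80 mM PIPES·NaOH pH 7.0, 2 mM MgCl₂, 1 mM EGTA. Light scattering was followed as A340 continuously at 37 °C for 60 min, against a DMSO vehicle.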

[5] = system: T3, Cell division protein FtsZ (Staphylococcus aureus), P0A031 [E185A]; assay: Binding affinity to Staphylococcus aureus FtsZ E185A mutant self-polymerization at 20 ug/mL by microtiter plate-based light scattering assay
T3 sequence (whole entry): T1 sequence (whole entry) with E185A

Streptococcus pyogenes = assay: Antimicrobial activity against Streptococcus pyogenes Strep A ATCC 19615 incubated for 24 hrs by broth microdilution method; type: functional; details: Strep A ATCC 19615, 24 h
Summary of the method: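 CLSI broth microdilution. Log-phase bacteria at 10⁵ CFU/mL were exposed to 2-fold serial dilutions (64 to 0.016 μg/mL) in cation-adjusted Mueller-Hinton broth, 5% defibrinated sheep blood added for Streptococcus. Incubated aerobically 24 h at 37 °C. Growth read as OD600; MIC taken as the lowest concentration giving 90% growth inhibition.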

[6] = target: Cell division protein FtsZ (Staphylococcus aureus, UniProt P0A031, I228R); assay: Binding affinity to Staphylococcus aureus FtsZ I228R mutant expressed in Escherichia coli BL21 (DE3) at 25 degC by fluorescence anisotropy assay
Summary of the method: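 Purified SaFtsZ mutant protein (0–25 μM) mixed with 5 μM compound in 50 mM Tris·HCl pH 7.4, 50 mM KCl, 2 mM magnesium acetate. After 5 min at 25 °C, steady-state fluorescence anisotropy read at excitation 245 / emission 318 nm, G-factor corrected, triplicate. Kd from nonlinear least-squares fit.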

[7] = target: T4, Cell division protein FtsZ (Escherichia coli K-12) (UniProt P0A9A6); assay: Stimulation of Escherichia coli FtsZ assembly at 20 ug/mL by transmission electron microscopy
T4 sequence (whole entry): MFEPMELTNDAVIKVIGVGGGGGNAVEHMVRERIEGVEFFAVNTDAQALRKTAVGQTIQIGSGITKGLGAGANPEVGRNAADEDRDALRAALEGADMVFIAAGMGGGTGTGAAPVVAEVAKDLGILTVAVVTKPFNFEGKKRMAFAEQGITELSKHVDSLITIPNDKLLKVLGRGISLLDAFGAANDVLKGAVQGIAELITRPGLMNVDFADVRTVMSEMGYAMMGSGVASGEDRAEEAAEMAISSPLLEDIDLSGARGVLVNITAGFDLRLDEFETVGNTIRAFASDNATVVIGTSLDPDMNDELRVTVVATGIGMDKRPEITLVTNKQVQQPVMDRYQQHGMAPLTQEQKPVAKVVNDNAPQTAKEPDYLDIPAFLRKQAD
Summary of the method: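 EcFtsZ was polymerized with 20 μg/mL compound (10 μM protein, 1 mM GTP, 10 mM CaCl₂, Tris/KCl/Mg acetate buffer pH 7.4). The reaction was diluted 1:10 in polymerization buffer at room temperature and applied to glow-discharged Formvar/carbon copper grids. Grids were negatively stained 1 min with 1% phosphotungstic acid and imaged by TEM at 80 kV.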

Staphylococcus aureus = assay: Antimicrobial effect against methicillin-sensitive Staphylococcus aureus 8325-4 assessed as changes in MIC measured after 12 incubation cycles by stepwise broth microdilution method relative to initial compound MIC; type: functional, organism-based
Summary of the method: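 Stepwise resistance selection. S. aureus 8325-4 at 10⁵ CFU/mL was inoculated into 2-fold increasing compound concentrations and incubated 24 h at 37 °C. Aliquots from the well with the highest concentration still showing growth (2-fold below MIC) seeded a new serial 2-fold dilution plate. This was repeated for multiple cycles, with MIC determined each cycle.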

Tubulin beta chain (Sus scrofa), sequence (P02554 whole entry): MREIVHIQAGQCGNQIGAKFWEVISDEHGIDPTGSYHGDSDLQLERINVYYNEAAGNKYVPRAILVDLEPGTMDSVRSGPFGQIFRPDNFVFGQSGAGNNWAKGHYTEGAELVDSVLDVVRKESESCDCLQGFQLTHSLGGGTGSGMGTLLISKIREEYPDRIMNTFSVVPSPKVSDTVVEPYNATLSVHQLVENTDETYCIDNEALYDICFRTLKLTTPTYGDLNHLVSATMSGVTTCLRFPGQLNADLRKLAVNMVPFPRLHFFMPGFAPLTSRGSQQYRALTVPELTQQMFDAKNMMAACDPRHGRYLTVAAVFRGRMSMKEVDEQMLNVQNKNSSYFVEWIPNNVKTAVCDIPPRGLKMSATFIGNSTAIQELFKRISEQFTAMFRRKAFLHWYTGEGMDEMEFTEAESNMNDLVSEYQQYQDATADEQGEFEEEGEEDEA

CC(C)(C)c1ccc(-c2cccc(CNC(=N)N)c2)cc1
Activity [1]: Active
Kd [2]: 21.8 µM
Activity [3]: Active
Activity [4]: inactive
Activity [5]: inactive
MIC (Streptococcus pyogenes): 2 mg/L (≈ 7.11 µM)
Kd [6]: 32.9 µM
Activity [7]: Active
Activity (Staphylococcus aureus): Active

Reference: ChEMBL document CHEMBL2176974, “A bactericidal guanidinomethyl biaryl that alters the dynamics of bacterial FtsZ polymerization” (J Med Chem, 2012)
